A value given as a limit tells only on which side of the number the result lay.

Experiment [1] deals with Mus musculus. The experiment can be described thus: Effect on nonesterified fatty acid level in HFD-fed C57BL/6J Jms Slc DIO mouse plasma at 5 g/kg of diet after 28 days. The format is functional. In a few lines: (§1)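 DIO mice (HFD 8 weeks, then drug in powdered HFD at 5 g/kg diet for 4 weeks) fasted 8 h at the end. Secobarbital 40 mg/kg ip, cardiac-puncture blood into EDTA, plasma spun at 5000g, 10 min, 4 °C and frozen. Enzymatic colour kits, 37 °C. Glucose: 5 min, A505. TG and cholesterol: 5 min, A600. NEFA: 20 min, A550. Means ± SEM, n = 8–9.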

Experiment [2] has as its target T1, Tyrosine-protein phosphatase non-receptor type 2 (Homo sapiens, UniProt P17706).
T1 sequence (P17706 whole entry): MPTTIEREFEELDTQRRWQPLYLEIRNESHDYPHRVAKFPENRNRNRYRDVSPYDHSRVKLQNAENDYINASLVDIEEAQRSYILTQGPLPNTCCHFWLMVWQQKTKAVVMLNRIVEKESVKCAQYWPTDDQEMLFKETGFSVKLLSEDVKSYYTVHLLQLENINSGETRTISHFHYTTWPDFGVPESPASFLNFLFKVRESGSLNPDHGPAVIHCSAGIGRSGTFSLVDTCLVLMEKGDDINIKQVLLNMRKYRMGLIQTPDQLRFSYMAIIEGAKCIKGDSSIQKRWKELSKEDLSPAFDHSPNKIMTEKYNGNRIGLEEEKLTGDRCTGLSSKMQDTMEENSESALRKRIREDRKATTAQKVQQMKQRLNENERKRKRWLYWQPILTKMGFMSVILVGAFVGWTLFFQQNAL
The experiment can be described thus: Inhibition of TC-PTP. The method, boiled down:
(§2)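 Commercial LAR-D1 (membrane-proximal catalytic domain) and TC-PTP, each at 33 U/mL. Run at 37 °C in 100 mM Hepes, 5 mM EDTA, pH 7.0. Inhibitor in DMSO preincubated 10 min before 2 mM pNPP (final) added. After 3 min, quenched with NaOH and A405 read. IC50 from a range of inhibitor concentrations.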

The subject of experiment [3] is Mus musculus. Put plainly: Effect on body weight in HFD-fed C57BL/6J Jms Slc DIO mouse at 5 g/kg of diet after 28 days. The format is functional. In a few lines:
(§3)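 Male C57BL/6J Jms Slc mice (4 weeks old, 17–19 g), acclimatized 1 week on LFD, then HFD for 8 weeks to induce obesity. Next 4 weeks on powdered HFD with compound kneaded in at 5 g/kg diet (0.5% w/w), dissolved with 2 equiv NaOH in water. Vehicle diet was kneaded with the same volume of water. n = 9/group, LFD lean control n = 8. Body weight recorded every other day. Means ± SEM.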

For experiment [4], the target named is Tyrosine-protein phosphatase non-receptor type 6 (Homo sapiens, UniProt P29350). Put plainly: Inhibition of SHP-1 catalytic domain. In a few lines: (§4)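 Enzymes expressed in E. coli and purified: native PTP1B at 2.1 µg/mL, SHP-1 catalytic domain at 5 µg/mL. Buffer 100 mM Hepes, 5 mM EDTA, pH 7.0, 37 °C. Enzyme preincubated 10 min with inhibitor in DMSO, then 2 mM pNPP (final) added. Reaction 3 min, quenched with NaOH, p-nitrophenol read at 405 nm. IC50 taken over a range of inhibitor concentrations.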
Sequence of Tyrosine-protein phosphatase non-receptor type 6 (P29350 whole entry, the tested form may be a part): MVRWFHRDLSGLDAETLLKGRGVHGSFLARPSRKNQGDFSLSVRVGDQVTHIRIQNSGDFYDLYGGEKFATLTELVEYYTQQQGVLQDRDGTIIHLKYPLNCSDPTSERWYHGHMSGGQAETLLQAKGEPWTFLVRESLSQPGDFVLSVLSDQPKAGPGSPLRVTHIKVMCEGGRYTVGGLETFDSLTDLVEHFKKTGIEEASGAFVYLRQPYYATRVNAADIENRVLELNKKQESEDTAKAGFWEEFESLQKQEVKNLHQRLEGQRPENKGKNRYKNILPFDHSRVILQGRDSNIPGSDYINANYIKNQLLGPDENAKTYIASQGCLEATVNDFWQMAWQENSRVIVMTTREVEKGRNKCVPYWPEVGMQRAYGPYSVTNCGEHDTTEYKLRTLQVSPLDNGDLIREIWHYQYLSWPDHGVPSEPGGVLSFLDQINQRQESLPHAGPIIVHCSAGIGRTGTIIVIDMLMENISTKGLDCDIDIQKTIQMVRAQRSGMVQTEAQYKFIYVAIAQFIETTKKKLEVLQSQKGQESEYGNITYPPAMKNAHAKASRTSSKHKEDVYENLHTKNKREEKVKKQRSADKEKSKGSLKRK

Experiment [5] relates to Mus musculus. The experiment can be described thus: Effect on triglyceride level in HFD-fed C57BL/6J Jms Slc DIO mouse plasma at 5 g/kg of diet after 28 days. The format is functional. In a few lines:
as §1

Experiment [6] concerns Mus musculus. The experiment can be described thus: Effect on total cholesterol in HFD-fed C57BL/6J Jms Slc DIO mouse plasma at 5 g/kg of diet after 28 days. The format is functional. The method, boiled down:
as §1

For experiment [7], the system named is Mus musculus. Put plainly: Effect on adipose epididymal tissue weight in HFD-fed C57BL/6J Jms Slc DIO mouse at 5 g/kg of diet after 28 days. The format is functional. The method, boiled down: as §3
Experiment [8] concerns Mus musculus. Put plainly: Effect on liver weight in HFD-fed C57BL/6J Jms Slc DIO mouse at 5 g/kg of diet after 28 days. The format is functional. The method, boiled down: as §3
Experiment [9] in a line: Inhibition of LAR-D1. On the set-up: species or system Homo sapiens. The method, boiled down: as §2
The subject of experiment [10] is Mus musculus. Put plainly: Effect on adipose retroperitoneal tissue weight in HFD-fed C57BL/6J Jms Slc DIO mouse at 5 g/kg of diet after 28 days. It counts as functional. In a few lines:
as §3

Experiment [11] deals with T2, Tyrosine-protein phosphatase non-receptor type 1 (Homo sapiens, UniProt P18031).
T2 sequence (P18031 whole entry): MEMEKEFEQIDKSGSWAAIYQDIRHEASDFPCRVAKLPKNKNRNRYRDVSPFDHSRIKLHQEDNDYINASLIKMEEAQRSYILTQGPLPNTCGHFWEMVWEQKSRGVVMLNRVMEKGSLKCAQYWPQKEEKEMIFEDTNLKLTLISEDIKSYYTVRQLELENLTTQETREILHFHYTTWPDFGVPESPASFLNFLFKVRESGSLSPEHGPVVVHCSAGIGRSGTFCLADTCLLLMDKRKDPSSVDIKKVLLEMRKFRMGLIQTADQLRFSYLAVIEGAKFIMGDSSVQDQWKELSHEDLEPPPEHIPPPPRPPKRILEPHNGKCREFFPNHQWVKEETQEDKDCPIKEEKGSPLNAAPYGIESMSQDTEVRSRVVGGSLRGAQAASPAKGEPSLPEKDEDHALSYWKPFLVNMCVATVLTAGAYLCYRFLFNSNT
Put plainly: Inhibition of PTP1B. The method, boiled down: as §4

For experiment [12], the system named is Mus musculus. The experiment can be described thus: Effect on glucose level in HFD-fed C57BL/6J Jms Slc DIO mouse plasma at 5 g/kg of diet after 28 days. It counts as functional. The method, boiled down: as §1
Experiment [13] deals with T3, Tyrosine-protein phosphatase 1 (Saccharomyces cerevisiae S288c, UniProt P25044).
T3 sequence (P25044 whole entry): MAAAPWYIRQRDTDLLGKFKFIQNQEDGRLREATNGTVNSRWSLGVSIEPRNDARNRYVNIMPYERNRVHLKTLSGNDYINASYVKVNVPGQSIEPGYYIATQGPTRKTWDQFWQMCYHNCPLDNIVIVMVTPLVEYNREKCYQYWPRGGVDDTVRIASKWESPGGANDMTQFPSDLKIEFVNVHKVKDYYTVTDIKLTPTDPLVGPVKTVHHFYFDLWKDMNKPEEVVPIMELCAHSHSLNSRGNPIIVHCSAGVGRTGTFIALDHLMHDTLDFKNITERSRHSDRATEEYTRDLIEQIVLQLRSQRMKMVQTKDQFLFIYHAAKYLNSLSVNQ
The experiment can be described thus: Inhibition of yeast PTP1. In a few lines:
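Yeast PTPase YPTP1 at 30 ng/mL. pNPP hydrolysis at 37 °C, pH 7.0 Hepes/EDTA buffer, 10 min inhibitor preincubation, 2 mM pNPP final, 3 min reaction, NaOH stop, A405. IC50 derived from activity across inhibitor concentrations.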

As usually defined, the IC50 is the concentration that gives 50% inhibition. Higher therefore signals a need for much substance. For orientation: Ki means a dissociation constant, usually derived from enzyme kinetics or from competition with a known ligand. The low end stands for a stronger hold on the target, the high end for a looser hold on the target. For `O=C(O)c1cc(-c2ccccc2)cc(Cc2cc(-c3ccccc3)cc(C(=O)O)c2O)c1O`, the Activity turned out to be 0.14 mEq/L in [1]; 28.9 g in experiment [3]; 48 mg/dL in [5]; 133 mg/dL in experiment [6]; 0.83 g in [7]; 1.07 g in experiment [8]. In addition, the Activity in experiment [10] turned out to be 0.26 g; in [12], 280 mg/dL. Besides, the half-maximal inhibitory concentration (IC50) is 156 µM in experiment [2]; 37 µM in [4]; more than 2000 µM in experiment [9]; 19 µM in [11]; 86 µM in experiment [13]. The Ki in experiment [2] was found to be 89 µM; in experiment [4], 9.7 µM; in experiment [11], 6.5 µM.

In experiment [11], `O=C(O)c1cc(-c2ccco2)cc(Cc2cc(-c3ccco3)cc(C(=O)O)c2O)c1O` gave an IC50 of 67 µM.

`O=C(O)c1ccc2ccccc2c1O` [CARBOXYNAPHTHOL] registered an IC50 in experiment [11] of 850 µM.

Compound `O=C(O)c1cc(-c2ccccc2)cc(Cc2ccccc2)c1O` came in with a 50% inhibitory concentration (IC50) in [11] of 57 µM.

Turning to `O=Cc1cc(C(=O)O)c(O)c(C2CCCO2)c1` (stereo not drawn), the IC50 in experiment [11] was 380 µM.

In experiment [11], `O=C(O)c1cc(F)cc(Cc2cc(F)cc(C(=O)O)c2O)c1O` came in with a concentration for half-maximal inhibition (IC50) of 215 µM.

Turning to `O=C(O)c1cccc(Br)c1O`, the half-maximal inhibitory concentration (IC50) in experiment [11] was more than 1000 µM.

On to `O=C(O)Cc1cc(O)c(CC(=O)O)cc1O`, for which, in experiment [11], the half-maximal inhibitory concentration (IC50) is more than 1000 µM.

Take `O=C(O)c1cc(-c2ccccc2)cc(Br)c1O`: the IC50 in experiment [11] amounted to 351 µM.

Compound `O=C(O)c1cccc(-c2ccccc2)c1O` yielded an IC50 in experiment [11] of 859 µM.

In the case of `O=C(O)c1cc(Cc2cc(C(=O)O)c(O)c(-c3ccccc3)c2)cc(-c2ccccc2)c1O`, the Activity in [1] came out at 0.24 mEq/L; in experiment [5] it was 42 mg/dL; in experiment [6], 129 mg/dL; in experiment [8] it was 1.03 g; in experiment [12], 300 mg/dL.

For `O=C(O)c1cc(Br)cc(Cc2cc(Br)cc(C(=O)O)c2O)c1O`, in [11], the IC50 is 149 µM.

The compound `O=Cc1ccc(O)c(C(=O)O)c1` displayed a concentration for half-maximal inhibition (IC50) in [11] of more than 1000 µM.

The compound `O=C(O)c1cc(F)ccc1O` showed an IC50 in experiment [11] of more than 1000 µM.

Turning to `O=C(O)c1cc(Cc2ccccc2)ccc1O`, inhibition in [11] was half-maximal at 1180 µM (IC50).

Take `O=C(O)c1cc(-c2ccccc2)ccc1O`: half-maximal inhibition in experiment [11] (IC50) required 1280 µM.

`O=C(O)c1cc(Cc2ccccc2)cc(Br)c1O`: the half-maximal inhibitory concentration (IC50) in [11] was 153 µM.

`O=C(O)c1cc(Cc2ccccc2)cc(Cc2ccccc2)c1O` registered an IC50 in [11] of 91 µM.

In the case of `O=C(O)c1cc(Cc2ccccc2)cc(-c2ccccc2)c1O`, the concentration for half-maximal inhibition (IC50) is 540 µM in experiment [2]; 129 µM in experiment [4]; more than 2000 µM in [9]; 65 µM in experiment [11]; 271 µM in experiment [13].

In experiment [11], `O=C(O)c1cc(S(=O)(=O)O)ccc1O` [SULFOSALICYLIC] registered a half-inhibitory concentration (IC50) of more than 1000 µM.

`O=C(O)c1cc(Br)cc(Cc2ccccc2)c1O` gave an IC50 in experiment [11] of 148 µM.

`O=C(O)c1cccc(Cc2ccccc2)c1O` showed an IC50 in experiment [11] of 403 µM.

For the compound `O=C(O)c1cc(-c2ccccc2)cc(-c2ccccc2)c1O`, the IC50 in experiment [11] came out at 84 µM.

Compound `O=C(O)c1cc(-c2cccs2)cc(Cc2cc(-c3cccs3)cc(C(=O)O)c2O)c1O` returned an IC50 in experiment [11] of 27 µM.

In [11], `O=C(O)c1cc2ccccc2cc1O` gave an IC50 of more than 1000 µM.

For the origin of these results see ChEMBL document CHEMBL1143766, “Mono- and disalicylic acid derivatives: PTP1B inhibitors as potential anti-obesity drugs” (Bioorg Med Chem, 2007).
